Results: PubChem BioAssay AID449763 (Sanford-Burnham Center for Chemical Genomics, 2010)
Screen size: about 330,000 compounds; about 1,100 (0.33%) were called active.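 Rule for the calls: active = at 10 µM dose, activation of 40% or more, normalized to positive control; inactive = the rest.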 For the sample, actives were picked, then their nearest neighbours and some compounds at random.

assay: activators of apoptotic CHOP UPR arm, primary screen, cell-based, CHO-CHOP luciferase reporter, luminescence, uHTS (AID 449763); conditions: at 10 µM, active compounds read high, percent of tunicamycin response over DMSO baseline;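 note: 100% = tunicamycin at 10 µg/mL and 0% = DMSO alone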
Method in brief: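 System: CHO CHOP reporter cells. Amount: 500 cells per well. Buffer or medium: F12 medium, 10% FBS. Compound dosing: one dose, 10 µM in 0.5% DMSO. Incubation: 6 h compound exposure at 37 °C after overnight seeding. Technique: Steady-Glo luciferase luminescence. Benchmarks: tunicamycin and DMSO controls.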

| Compound | activation |
| --- | --- |
| CC(CCn1cccn1)NC(=O)CCc1nnc(CCc2ccccc2)o1 (stereo unspecified) | -1.47% (inactive) |
| CCc1noc(C)c1C(=O)N1CCCSC1=Nc1ccccc1OC | 2.57% (inactive) |
| CCc1ccc2c(c1)C1(NN=C(c3ccccc3)S1)C(=O)N2 (stereo unspecified) | 135% (active) |
| O=S(=O)(NCC1CCCO1)c1cnc(Cl)c(Cl)c1 (stereo unspecified) | 4.71% (inactive) |
| C[C@@H]1C[C@@H]2O[C@H]2/C=C\C=C\C(=O)Cc2c(Cl)c(O)cc(O)c2C(=O)O1 | 145% (active) |
| Nc1nc(SCC(=O)NN(c2ccccc2)c2ccccc2)n[nH]1 | -0.687% (inactive) |
| Cn1cccc1/C=N/NC(=O)c1ccc(OC(F)(F)C(F)F)cc1 | 2.77% (inactive) |
| COCCN(Cc1cc2cc3c(cc2nc1Cl)OCO3)C(=O)c1cccc(C)c1 | 2.77% (inactive) |
| CCOc1cc(NS(=O)(=O)c2ccc(OC)cc2)c(OCC)cc1NC(C)=O | 1.17% (inactive) |
| COc1ccc(NC(=O)C2=C(C)NC(=O)NC2c2ccccc2[N+](=O)[O-])cc1 (stereo unspecified) | -2.61% (inactive) |
| CCOC(=O)c1sc(NC(=O)CCN2CCOCC2)c(C(=O)OCC)c1C | 43.2% (active) |
| CCOC(=O)Nc1sc(C(=O)N(C)C)c(C)c1C(=O)OCC | -4.31% (inactive) |
| CCN(CC(=O)Nc1cccc(S(=O)(=O)N2CCCCC2)c1)Cc1ccccc1 | -0.441% (inactive) |
| COC(=O)c1c(NC(=O)CCN2CCOCC2)sc2c1CCCC2 | 0.577% (inactive) |
| Cc1ccc(S(=O)(=O)c2nnn3c2nc(N2CCN(c4ccccn4)CC2)c2ccccc23)cc1 | 1.19% (inactive) |
| Cc1cccc(C(=O)N2CCCC(Nc3ccc(C(C)C)cc3)C2)n1 (stereo unspecified) | 0.069% (inactive) |
| CCCN(CCC)C(=S)Nc1cc(C(=O)OC)ccc1C(=O)OC | 2.25% (inactive) |
| CC(=O)Nc1ccc(S(=O)(=O)Nc2ccc(N3CCCCC3)cc2)cc1 | 4.38% (inactive) |
| COc1cnc(-c2ccccn2)nc1Oc1ccc(C(C)(C)C)cc1 | 3.2% (inactive) |
| COc1ccc(C(=O)N2CCC(C(=O)Nc3ccc(C)cc3)CC2)cc1 | -0.572% (inactive) |
| COc1ccc(NC(=O)c2nc(-n3nc(C)cc3C)ccc2Cl)cc1Cl | -0.184% (inactive) |
| O=C(CSc1nc2ncccc2[nH]1)Nc1ccc2c(c1)OCCO2 | 0.487% (inactive) |
| Oc1ccc(/C=N/Nc2ccc(C(F)(F)F)cn2)cc1O | 67.4% (active) |

| Compound | activation |
| --- | --- |
| COC(=O)c1ccc(C(=O)OC)c(NC(=S)N2CCN(c3cc(Cl)ccc3C)CC2)c1 | 1.94% (inactive) |
| Cc1occc1C(=O)NC1CCCN(Cc2ccc(CC(C)C)cc2)C1 (stereo unspecified) | 1.93% (inactive) |
| CC(C(=O)O)n1cnc2sc3c(c2c1=O)CCCC3 (stereo unspecified) | -0.91% (inactive) |
| O=C(CN1CCN(S(=O)(=O)c2cccc(Cl)c2)CC1)N1CCCCC1 | -0.576% (inactive) |
| O=C1Nc2ccc(Br)cc2/C1=N/N=C/C1=C(N2CCOCC2)C(=C\c2ccccc2)/CC1 | 46.3% (active) |
| COC(=O)c1ccc(C(=O)NC2CC(C)(C)Cc3c2cnn3-c2ccc(F)cc2)nc1 (stereo unspecified) | 0.891% (inactive) |
| COc1ccc(OC)c(NC(=O)CSc2nc(-c3ccccc3)cc(=O)[nH]2)c1 | 4.07% (inactive) |
| CCn1c(SCc2ccccc2)nc2cc(OC)c(OC)cc2c1=O | -0.179% (inactive) |
| Cc1ccc(C(=O)N/C(=C/c2ccc(-c3cccc([N+](=O)[O-])c3)o2)C(=O)NCCCN(C)C)cc1 | -0.289% (inactive) |
| O=C(N/N=C/c1ccc(Cl)cc1)c1nc2ccc([N+](=O)[O-])cc2c(=O)[nH]1 | 0.124% (inactive) |
| CC(C)CNS(=O)(=O)c1ccc(CCC(=O)NCc2ccc(Cl)cc2)cc1 | 0.956% (inactive) |
| O=C(NCCCO)/C(=C\C=C\c1ccccc1)NC(=O)c1ccccc1Cl | 0.299% (inactive) |
| CCCCC[C@H]1CN(C2CCCCC2)C(=O)[C@@H]1CC(=O)NCc1ccc(OC)cc1 | 0.258% (inactive) |
| CC(=O)NNC1=Nc2ccccc2N(C)C(C)C1 (stereo unspecified) | 1.41% (inactive) |
| Cc1ccc(CN2CCN(c3ncccn3)CC2)c(C)c1 | 0.144% (inactive) |
| O=C(NC1CCN(Cc2ccccc2)CC1)c1ccc(Oc2cc(Cl)cc(Cl)c2)o1 | 0.679% (inactive) |
| COCc1ccc(C(=O)N2CCc3c([nH]c4ccccc34)C2c2ccccn2)s1 (stereo unspecified) | -0.769% (inactive) |
| O=C(CSc1nc(=O)n2ccccc2n1)Nc1ccc2c(c1)OCCO2 | 0.903% (inactive) |
| CCCc1cc(=S)n2c([nH]c3ccccc32)c1C#N | 54.1% (active) |
| O=C(/C=C/c1ccc([N+](=O)[O-])o1)NNC(=O)c1ccc(F)cc1 | 129% (active) |
| O=S(=O)(NCCc1ccc(F)cc1)c1cccc2cccnc12 | 0.907% (inactive) |
| CCCCCC(=O)NC(=S)NNC(=O)c1ccc([N+](=O)[O-])cc1 | -1.39% (inactive) |
| Cc1c(NC(=O)CSc2cccc3cccnc23)c(=O)n(-c2ccccc2)n1C | 163% (active) |

| Compound | activation |
| --- | --- |
| CCN(c1ccc(NC(=O)COC(=O)CCc2nc3ccccc3n2-c2ccccc2)cc1)C(C)C | -1.22% (inactive) |
| CSc1ccc(/C=C/C(=O)NC23CC4CC(CC(C4)C2)C3)cc1 | 6.51% (inactive) |
| CCCC(=O)N1c2ccc(-c3csc(N)n3)cc2CC1C (stereo unspecified) | 4.75% (inactive) |
| O=C1CC(c2cccc(Cl)c2)CC(O)=C1C=Nc1ccccc1 (stereo unspecified) | 50% (active) |
| CCC(O)CNc1nc(-n2nc(C)cc2C)nc2sc3c(c12)CC(C)(C)OC3 (stereo unspecified) | -0.387% (inactive) |
| CC1=CC(C)(C)NC(=S)N1c1ccccc1 | 0.0762% (inactive) |
| Clc1ccc(CN2CCCCCC2)cc1Cl | 0.707% (inactive) |
| Brc1ccc2c(c1)[C@H]1OCC[C@H]1[C@@H](c1cccs1)N2 | -1.2% (inactive) |
| O=S(=O)(Nc1nccs1)c1ccc2c(c1)OCCO2 | -1.47% (inactive) |
| Cc1ccc(S(=O)Cc2ccc(C(=O)N3CCN(C4CCCCC4)CC3)o2)cc1 (stereo unspecified) | -0.502% (inactive) |
| OCCNc1nc(Nc2ccc(Cl)c(Cl)c2)nc2ccccc12 | 51.9% (active) |
| COc1ccc(C(=O)NCC(=O)N/N=C/c2cccnc2)cc1 | 2.52% (inactive) |
| O=C(Nc1ccc(N2CCN(C(=O)c3ccccc3)CC2)c(Cl)c1)c1cccnc1 | 0.424% (inactive) |
| C=C(C)CNC(=S)Nc1ccc(S(=O)(=O)Nc2cnc3ccccc3n2)cc1 | -2.1% (inactive) |
| CC1CN(C(=O)c2ccc([N+](=O)[O-])s2)CC(C)O1 (stereo unspecified) | 1.2% (inactive) |
| CNc1nc(Nc2ccc(C)c(Cl)c2)nc(N)c1[N+](=O)[O-] | 5.39% (inactive) |
| O=C(CC(NCCN1CCOCC1)C(=O)O)Nc1cccc(Cl)c1 (stereo unspecified) | -1.8% (inactive) |
| CCOc1ccccc1CN1CCN(C2CCC2)CC1CCO (stereo unspecified) | 1.34% (inactive) |
| Cc1ccc(C)c(S(=O)(=O)N2CCN(c3ncnc4sccc34)CC2)c1 | 5.68% (inactive) |
| Cc1cc(C)nc(SCC(=O)N(C)C)n1 | -0.00178% (inactive) |
| C=Cn1c(C(=O)O)ccc1-c1ccc(OC)cc1 | -1.21% (inactive) |
| CC(C)NC(=S)N1CCN(S(C)(=O)=O)CC1 | 0.831% (inactive) |
| CC(=O)Nc1ccc(NC(=O)COC(=O)c2ccccc2C(=O)c2ccccc2)cc1 | 1.65% (inactive) |

| Compound | activation |
| --- | --- |
| C[C@H](CO)N1C[C@H](C)[C@@H](CN(C)C(=O)NC2CCCCC2)Oc2ccc(NC(=O)c3ccncc3)cc2C1=O | 2.08% (inactive) |
| Cc1cccc(C)c1NC(=O)C(c1ccccc1)N1CC(=O)Nc2ccccc21 (stereo unspecified) | -0.493% (inactive) |
| Cc1nn(CC#N)c(=O)n1N(C)c1ncc(C(F)(F)F)cc1Cl | -1.47% (inactive) |
| CCCC(c1nnnn1C(C)(C)C)N1CCN(Cc2ccccc2)CC1 (stereo unspecified) | -1.39% (inactive) |
| Cc1ccc(CNC(=O)COC(=O)C2CCC2)cc1 | 0.475% (inactive) |
| CCn1c(/C=C/c2ccc([N+](=O)[O-])o2)nc2ccccc2c1=O | 71.3% (active) |
| COc1cc(/C=C2/C(=O)ON=C2C)ccc1OCc1ccccc1F | 66.3% (active) |
| Cc1ccc2cc3cc(C(=O)N4CCCCCC4)oc3nc2c1 | 0.396% (inactive) |
| O=S(=O)(c1ccccc1)N(Cc1cccc(F)c1)c1ccccc1 | -1.78% (inactive) |
| N#Cc1cccc(NC(=O)COC(=O)c2ccccc2C(=O)c2ccc(Cl)c([N+](=O)[O-])c2)c1 | 105% (active) |
| COc1ccc(C(=O)NCC(=O)N/N=C/c2ccc([N+](=O)[O-])o2)cc1OC | 113% (active) |
| Cc1cccc(NC(=O)CN2CCN(C(=O)C3CCN(C(=O)/C=C/c4ccccc4)CC3)CC2)c1C | 0.754% (inactive) |
| COc1ccc(OC)c(-c2csc(NC(=O)COC(=O)C3CC3)n2)c1 | 1.31% (inactive) |
| O=C(CSc1nnc(SCc2ccc(F)cc2)s1)Nc1ccc(C(=O)O)cc1 | -2.09% (inactive) |
| O=C(O)c1cccc(NC(=O)c2cc(-c3cccc(Cl)c3)nc3ccccc23)c1 | 2.21% (inactive) |
| Cc1ccc(Nc2nc(N)nc(CSc3nnc(C)s3)n2)cc1 | 4.12% (inactive) |
| CCN(CC)C(=O)Cn1cc(S(=O)(=O)CC(=O)NCc2ccc3c(c2)OCO3)c2ccccc21 | -0.829% (inactive) |
| COc1ccc(OC)c(S(=O)(=O)n2c([N+](=O)[O-])cnc2C)c1 | -0.979% (inactive) |
| CCOC(=O)c1ccc(NC(=O)c2nc[nH]c2C(=O)N[C@@H](CCCCNC(=O)OC(C)(C)C)C(=O)OC(C)(C)C)cc1 | 2.33% (inactive) |
| COc1ccccc1N=Cc1c(O)c2ccccc2oc1=O | 130% (active) |
| COc1ccccc1/C=N\Nc1cc(C)nc(-n2nc(C)cc2C)n1 | 80.6% (active) |
| Cc1ccc(S(=O)(=O)CCC(=O)OCc2ccccc2)cc1 | 0.112% (inactive) |
